The values below come from ChEMBL document CHEMBL4680241, “Structure-activity relationships of triazole-benzodioxine inhibitors of cathepsin X” (Eur J Med Chem, 2020).

Active and inactive are the calls of the source. No cut-off for these calls is given here.

By IC50 is commonly meant the point on the concentration scale where inhibition reaches its midpoint. By inhibition is commonly meant the share of the control response that was lost under treatment.

In assay [1] the target is T1, Cathepsin Z (Homo sapiens, UniProt Q9UBR2). Nature of the assay: Inhibition of human cathepsin X expressed in Pichia pastoris assessed as residual activity at 50 uM using Abz-FEK(Dnp)-OH as substrate incubated for 30 to 45 mins by fluorescence assay relative to control. The settings on record: time 30-45 min. The method, boiled down: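 Substrate was Abz-FEK(Dnp)-OH at 3.25 µM final, compound at 50 µM final. Fluorescence (ex 320/em 420 nm) was followed continuously for 30-45 min at 37 °C. Activity was taken from rates relative to no-compound velocity. Two experiments in duplicate.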

Assay [2] has as its target T1, Cathepsin Z. Put plainly: Inhibition of human cathepsin X expressed in Pichia pastoris assessed as residual activity using Abz-FEK(Dnp)-OH as substrate incubated for 30 to 45 mins by fluorescence assay.
Assay [3] relates to PC-3. Nature of the assay: Cytotoxicity against human PC-3 cells assessed as reduction in cell viability at 20 uM after 24 to 48 hrs by MTS assay. Type of assay: functional, cell-based. The settings on record: time 24-48 hrs. Put shortly:
(§1)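 PC-3 cells seeded at 6.5×10^4 cells/mL in Advanced DMEM/F-12 with 10% FBS and exposed to compound at 10 or 20 µM for 24 h or 48 h. Means ± SD of three independent assays, each in triplicate.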
For orientation: Formazan colour is commonly taken as a measure of viable cells.

In assay [4] the test system is PC-3. Put plainly: Cytotoxicity against human PC-3 cells assessed as reduction in cell viability at 10 uM after 24 to 48 hrs by MTS assay. It counts as functional, cell-based. The settings on record: time 24-48 hrs. Put shortly:
as §1

Assay [5] concerns PC-3. Put plainly: Antimigratory activity against human PC-3 cells at 20 uM up to 72 hrs by xCELLigence based RTCA analysis. It counts as functional, cell-based. The settings on record: time hrs <=72. Put shortly:
(§2)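 PC-3 cells grown in Advanced DMEM/F-12 (1:1) with 10% FBS, L-glutamine and penicillin/streptomycin. Fibronectin-coated (10 μg/mL) xCELLigence CIM plates held 2 × 10⁴ cells per well. Compound at 10 or 20 μM was added to complete medium (lower chamber) or serum-free medium (upper chamber), with 0.1% DMSO as control. Cell index was read every 15 min for 72 h. Migration was taken as the slope of the curve over a selected interval, normalized to DMSO-treated cells. Means ± SD, two independent assays in duplicate or triplicate.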

The target in assay [6] is T2, Cathepsin S (Homo sapiens, UniProt P25774). Put plainly: Inhibition of human cathepsin S expressed in Pichia pastoris using Z-VVR-AMC as substrate by fluorescence assay. Put shortly:
(§3)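 Cathepsin S expressed in P. pastoris, assayed in 100 mM phosphate buffer pH 6.5 containing 5 mM cysteine, 1.5 mM EDTA and 0.1% PEG 8000 after 5 min activation at 37 °C. Substrate was fluorogenic Z-VVR-AMC.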
Target sequence in this assay (P25774 whole entry): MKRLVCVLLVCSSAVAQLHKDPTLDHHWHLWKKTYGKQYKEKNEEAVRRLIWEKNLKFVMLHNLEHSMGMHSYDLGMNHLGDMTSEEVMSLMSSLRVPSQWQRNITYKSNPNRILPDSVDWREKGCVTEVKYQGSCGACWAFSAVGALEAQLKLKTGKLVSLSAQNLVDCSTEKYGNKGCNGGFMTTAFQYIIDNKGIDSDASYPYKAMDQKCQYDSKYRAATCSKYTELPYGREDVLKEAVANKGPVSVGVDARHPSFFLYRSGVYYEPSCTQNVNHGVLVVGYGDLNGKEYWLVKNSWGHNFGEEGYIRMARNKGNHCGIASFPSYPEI

In assay [7] the test system is PC-3. Put plainly: Antimigratory activity against human PC-3 cells at 10 uM up to 72 hrs by xCELLigence based RTCA analysis relative to control. Type of assay: functional. To be noted: dose 20 µM; time hrs <=72; in the assay text read “at 20 uM” for “at 10 uM”. Put shortly: as §2
In assay [8] the target is Cathepsin B (Homo sapiens) (UniProt P07858). Nature of the assay: Inhibition of human cathepsin B expressed in Escherichia coli at 100 uM using Abz-GIVRAK(Dnp)-OH as substrate by fluorescence assay relative to control. The method, boiled down:
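Cathepsin B exopeptidase activity: recombinant enzyme from E. coli in 60 mM acetate buffer pH 5.0 with 5 mM cysteine, 1.5 mM EDTA and 0.1% PEG 8000, activated 5 min at 37 °C. Fluorogenic substrate Abz-GIVRAK(Dnp)-OH.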

Assay [9] deals with Procathepsin L (Homo sapiens) (UniProt P07711). Nature of the assay: Inhibition of human cathepsin L expressed in Escherichia coli at 100 uM using Z-FR-AMC as substrate by fluorescence assay relative to control.
For assay [10], the target named is T2, Cathepsin S. Nature of the assay: Inhibition of human cathepsin S expressed in Pichia pastoris at 100 uM using Z-VVR-AMC as substrate by fluorescence assay relative to control. Put shortly:
as §3
Target sequence in this assay (P25774 115-331 limits assumed): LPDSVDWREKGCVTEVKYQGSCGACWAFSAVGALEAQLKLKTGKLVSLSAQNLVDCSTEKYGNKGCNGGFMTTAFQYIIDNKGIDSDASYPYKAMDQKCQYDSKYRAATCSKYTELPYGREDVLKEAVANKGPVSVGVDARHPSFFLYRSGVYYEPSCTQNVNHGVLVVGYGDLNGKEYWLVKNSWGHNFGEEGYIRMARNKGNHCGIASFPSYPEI

T1 sequence (Q9UBR2 whole entry): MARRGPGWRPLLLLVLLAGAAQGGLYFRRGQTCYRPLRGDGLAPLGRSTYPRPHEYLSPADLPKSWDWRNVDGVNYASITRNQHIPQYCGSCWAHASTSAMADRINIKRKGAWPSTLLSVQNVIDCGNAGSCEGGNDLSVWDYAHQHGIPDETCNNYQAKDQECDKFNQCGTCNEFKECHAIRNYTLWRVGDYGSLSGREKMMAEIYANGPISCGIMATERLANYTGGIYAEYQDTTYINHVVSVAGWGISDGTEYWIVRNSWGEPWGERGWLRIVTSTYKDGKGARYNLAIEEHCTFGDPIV
Chain of Procathepsin L (Homo sapiens) (P07711 114-333 limits assumed): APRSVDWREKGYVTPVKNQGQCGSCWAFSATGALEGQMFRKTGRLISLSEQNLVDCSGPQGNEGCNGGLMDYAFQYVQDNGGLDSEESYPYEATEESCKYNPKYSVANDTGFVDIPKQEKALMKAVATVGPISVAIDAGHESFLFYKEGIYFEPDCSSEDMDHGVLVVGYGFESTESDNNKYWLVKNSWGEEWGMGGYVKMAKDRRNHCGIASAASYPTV

`Cc1ccc(C(=O)CSc2nncn2C(C)C)cc1`: the Activity on Cathepsin Z [1] is 75%.
The same measure, in the same setting: as for `CC(C)n1cnnc1SCC(=O)c1ccc(OCC(=O)O)cc1`, the figure is 85%; as for `NC(=O)c1ccc(-n2cnnc2SCC(=O)c2ccc3c(c2)OCCO3)cc1`, 35%; as for `CC(C)n1cnnc1SCC(=O)c1ccc(Br)cc1`, 77%.
On to `CC(C)n1cnnc1SCC(=O)c1ccc(N(C)C)cc1`, for which the Activity at Cathepsin Z [1] was found to be 41%.
`O=C(CSc1nc(C2CCCCC2)nn1C(=O)C1CCCCC1)c1ccc2c(c1)OCCO2`: the Activity at Cathepsin Z [1] turned out to be 43%.
As to `O=C(CSc1ncc[nH]1)c1ccc2c(c1)OCCO2`, the Activity at Cathepsin Z [1] came to 17%. Further, the IC50 at Cathepsin Z [2] was determined as 13.6 µM. Further, the result in the assay with PC-3 [3] was inactive.
`COc1cccc(C(=O)CSc2nncn2C(C)C)c1`: the Activity on Cathepsin Z [1] is 73%.
`Cc1n[nH]c(SCC(=O)c2ccc3c(c2)OCCO3)n1`: the Activity at Cathepsin Z [1] stood at 28%.
With `COc1ccc(C(=O)CSc2nncn2C(C)C)cc1`, on Cathepsin Z [1], the Activity was 66%.
Consider `COc1ccccc1C(=O)CSc1nncn1C(C)C`, for which the Activity on Cathepsin Z [1] was 49%.
Turning to `O=C(CSc1nc(-c2ccccc2)n[nH]1)c1ccc2c(c1)OCCO2`, on Cathepsin Z [1], the Activity is 37%.
In the case of `Cc1[nH]c2ccccc2c1C(=O)CSc1nncn1C(C)C`, the Activity on Cathepsin Z [1] turned out to be 62%.
With `O=C(CSc1cccs1)c1ccc2c(c1)OCCO2`, the Activity at Cathepsin Z [1] was 39%.
Take `Cn1ccnc1SCC(=O)c1ccc2c(c1)OCCO2`: the Activity at Cathepsin Z [1] is 15%. Besides, the outcome in the assay on PC-3 [4] and in the assay with PC-3 [3] was inactive. The IC50 on Cathepsin Z [2] came out at 9.54 µM.
Consider `O=C(CSc1ccccc1)c1ccc2c(c1)OCCO2`, for which the Activity at Cathepsin Z [1] was determined as 48%.
On to `CC(C)n1cnnc1SCC(=O)c1ccc(C#N)cc1`, for which the Activity at Cathepsin Z [1] was determined as 92%.
In the case of `O=C(CSc1nc(-c2ccncc2)n[nH]1)c1ccc2c(c1)OCCO2`, the Activity at Cathepsin Z [1] was determined as 33%.
Regarding `Cn1cnnc1SCC(=O)c1ccc2c(c1)OCCO2`, the result with PC-3 [5] and with PC-3 [3] was inactive. Moreover, the Activity on Cathepsin Z [1] was 17%. The IC50 on Cathepsin Z [2] amounted to 11.8 µM.
As to `CC(C)n1cnnc1SCC(=O)c1cccc([N+](=O)[O-])c1`, on Cathepsin Z [1], the Activity amounted to 100%.
With `CN(C)c1ccc(-n2cnnc2SCC(=O)c2ccc3c(c2)OCCO3)cc1`, the Activity on Cathepsin Z [1] was determined as 55%.
`Cn1nnnc1SCC(=O)c1ccc2c(c1)OCCO2`: at Cathepsin Z [1], the Activity stood at 36%.
On the same count and under the same terms, as for `CCn1cnnc1SCC(=O)c1ccc2c(c1)OCCO2`, the figure is 24%; as for `CCOC(=O)COc1ccc(C(=O)CSc2nncn2C(C)C)cc1`, 60%.
For the compound `CC(C)n1cnnc1SCC(O)c1ccc2c(c1)OCCO2` (configuration not stated), the Activity at Cathepsin Z [1] was 98%.
As for `O=C(CSc1nccs1)c1ccc2c(c1)OCCO2`, the Activity on Cathepsin Z [1] was 22%.
Still for that read-out and setting: as for `CC(C)Oc1ccc(C(=O)CSc2nncn2C(C)C)cc1`, the figure is 63%; as for `O=C(CSc1nnc[nH]1)c1ccc2c(c1)OCCO2`, 23%; as for `CO/N=C(\CSc1nncn1C(C)C)c1ccc2c(c1)OCCO2`, 90%.
For `CC(C)n1cnnc1SCC(=O)c1ccc(OCC#N)cc1`, the Activity at Cathepsin Z [1] came out at 69%.
For the compound `N#CCn1ccnc1SCC(=O)c1ccc2c(c1)OCCO2`, the IC50 against Cathepsin S [6] came out at 241 µM; at Cathepsin Z [2], 7.13 µM. Besides, the Activity amounted to 21% in the assay with PC-3 [7] and 12% on Cathepsin Z [1]. For the same compound, the inhibition (in assay [8]; in assay [9]; against Cathepsin S [10]) was 30% each time. The outcome with PC-3 [3] was inactive.
For `CC(C)n1cnnc1SCC(=O)c1ccc2c(c1)OCO2`, the Activity at Cathepsin Z [1] turned out to be 24%.
For the compound `CC(C)n1cnnc1SCC(=O)c1ccc2c(c1)OCCO2`, the Activity at Cathepsin Z [1] was 15%. On Cathepsin Z [2], the IC50 came out at 11.5 µM. In addition, the result with PC-3 [3] was inactive.
`CC(C)n1cnnc1SCC(=O)c1ccccc1`: the Activity on Cathepsin Z [1] came to 100%.
Consider `CC(C)n1cnnc1SCC(=O)C(C)(C)C`, for which the Activity on Cathepsin Z [1] is 80%.
On the same count and under the same terms, as for `CC(C)n1cnnc1SCC(=O)c1c[nH]c2ccccc12`, the figure is 27%; as for `O=C(CSc1nncn1-c1cccnc1)c1ccc2c(c1)OCCO2`, 22%.
As for `O=C(CSc1nc(C2CCCCC2)n[nH]1)c1ccc2c(c1)OCCO2`, the Activity on Cathepsin Z [1] is 30%.
With `CC(C)n1cnnc1SCC(=O)c1ccc(O)cc1`, the Activity on Cathepsin Z [1] stood at 73%.
As to `N#Cc1ccc(-n2cnnc2SCC(=O)c2ccc3c(c2)OCCO3)cc1`, the Activity at Cathepsin Z [1] worked out at 20%. Also, the outcome with PC-3 [4] was inactive. In addition, the IC50 on Cathepsin Z [2] is 12.4 µM. In addition, the outcome in the assay on PC-3 [3] was Active.
Turning to `O=C(COc1nnc[nH]1)c1ccc2c(c1)OCCO2`, the Activity on Cathepsin Z [1] was 71%.
Still for that read-out and setting: as for `CC(C)n1cnnc1SCC(N)c1ccc2c(c1)OCCO2` (configuration not stated), the figure is 90%.
